We go through two molecules from ChEMBL document CHEMBL3612017, “Rigidified A3 Adenosine Receptor Agonists: 1-Deazaadenine Modification Maintains High in Vivo Efficacy” (ACS Med Chem Lett, 2015).

For data set [1], the target named is T1, Adenosine receptor A3 (Homo sapiens, UniProt P0DMS8).
T1 sequence (P0DMS8 whole entry): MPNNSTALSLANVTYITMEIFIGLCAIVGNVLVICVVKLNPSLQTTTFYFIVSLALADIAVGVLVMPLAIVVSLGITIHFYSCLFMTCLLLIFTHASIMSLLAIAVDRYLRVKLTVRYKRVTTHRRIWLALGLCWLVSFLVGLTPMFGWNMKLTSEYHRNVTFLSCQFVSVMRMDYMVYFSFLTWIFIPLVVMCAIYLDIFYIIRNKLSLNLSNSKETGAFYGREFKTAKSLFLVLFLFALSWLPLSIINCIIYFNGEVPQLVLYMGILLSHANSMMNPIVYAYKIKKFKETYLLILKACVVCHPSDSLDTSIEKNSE
The experiment in a line: Agonist activity at human adenosine A3 receptor expressed in CHO cells assessed as inhibition of cAMP production. It is filed as functional, cell-based. A digest of the protocol: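 Read-out was inhibition of cyclic AMP production in membranes prepared from CHO cells expressing the human A3 receptor. The value is an EC50 with full agonism assessed.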
On the technique in general: Cyclic AMP is a second messenger, typically raised through Gs and lowered through Gi signalling.

In data set [2] the target is T1, Adenosine receptor A3. Kind of data set: Displacement of [125I]N6-(4-amino-3-iodobenzyl)adenosine-5'-N-methyluronamide from human adenosine A3 receptor expressed in CHO cell membranes. On the technique in general: Displacement assays read how much labelled ligand stays bound in the presence of the test substance.
In data set [3] the test system is Mus musculus. Kind of data set: Analgesic activity in mouse chronic constriction injury model of neuropathic pain assessed as time duration protection hind paw mechanoallodynia of sciatic nerve at 3 umol/kg administered through oral gavage at point of peak pain on day 7. Format: functional. The method in brief:
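In CCI mice, 3 μmol/kg was given p.o. on day 7. The time course of protection against hind paw mechanoallodynia was followed, n = 4. Data were mean ± SEM, analysed by two-tailed two-way ANOVA with Bonferroni comparisons versus day 0.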

The test system of data set [4] is Mus musculus. Kind of data set: Analgesic activity in mouse chronic constriction injury model of neuropathic pain assessed as time of peak protection at 0.3 to 30 umol/kg administered through oral gavage at point of peak pain on day 7. It is filed as functional. A digest of the protocol:
(§1)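 Mice had sciatic nerve chronic constriction injury. Compound was given by oral gavage on day 7, at peak pain. Mechanoallodynia was scored on the ipsilateral and contralateral hind paws at the 1 h and 3 h time points, as % protection. n = 4 per group, some n = 3.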

The target in data set [5] is T2, Adenosine receptor A1 (Homo sapiens) (UniProt P30542).
T2 sequence (whole entry): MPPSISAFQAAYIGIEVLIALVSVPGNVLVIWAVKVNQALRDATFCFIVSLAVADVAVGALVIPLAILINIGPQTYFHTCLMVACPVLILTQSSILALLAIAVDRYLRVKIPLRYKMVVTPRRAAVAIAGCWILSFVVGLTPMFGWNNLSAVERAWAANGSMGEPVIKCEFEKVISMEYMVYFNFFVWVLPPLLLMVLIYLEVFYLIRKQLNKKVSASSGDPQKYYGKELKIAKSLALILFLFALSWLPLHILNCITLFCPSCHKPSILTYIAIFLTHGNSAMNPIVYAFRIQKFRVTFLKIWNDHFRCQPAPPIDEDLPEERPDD
Kind of data set: Displacement of [3H]N6-R-phenylisopropyladenosine from human adenosine A1 receptor expressed in CHO cell membranes at 10 uM. The method in brief: (§2)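 Radioligand binding at the human receptor subtypes. Nonspecific binding was defined with adenosine 5′-N-ethyluronamide (10 μM). Ki values came from displacement curves, mean ± SEM, n = 3 unless noted. Single-point data were expressed as % inhibition of binding at 10 μM.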

Data set [6] has as its target T3, Adenosine receptor A3 (Canis lupus familiaris, UniProt Q28309).
T3 sequence (Q28309 whole entry): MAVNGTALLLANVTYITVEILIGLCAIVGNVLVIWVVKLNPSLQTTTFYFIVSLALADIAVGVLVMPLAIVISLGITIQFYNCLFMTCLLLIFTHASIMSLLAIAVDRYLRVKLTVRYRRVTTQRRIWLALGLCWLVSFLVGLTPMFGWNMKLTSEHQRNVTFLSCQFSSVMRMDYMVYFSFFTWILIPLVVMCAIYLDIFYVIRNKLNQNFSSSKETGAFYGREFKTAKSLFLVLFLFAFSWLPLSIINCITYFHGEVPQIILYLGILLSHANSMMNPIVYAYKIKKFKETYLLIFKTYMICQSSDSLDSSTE
Kind of data set: Binding affinity to canine adenosine A3 receptor expressed in HEK293 cell membranes. As to conditions: read-out: Ki. The method in brief:
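Radioligand binding used membranes of HEK293 cells expressing the mouse or the canine A3 receptor. Affinities were given as Ki in nM, mean ± SEM, n = 3.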

The target in data set [7] is Adenosine receptor A2a (Homo sapiens) (UniProt P29274). The experiment in a line: Displacement of [3H]2-[p-(2-carboxyethyl)phenyl-ethylamino]-5'-Nethylcarboxamidoadenosine from human adenosine A2A receptor expressed in HEK293 cell membranes at 10 uM. A digest of the protocol: as §2
Data set [8] has as its system Mus musculus. The experiment in a line: Analgesic activity in mouse chronic constriction injury model of neuropathic pain assessed as protection of ipsilateral hind paw mechanoallodynia of sciatic nerve at 0.3 to 30 umol/kg administered through oral gavage at point of peak pain on day 7 measured at 3 hrs. It is filed as functional. The method in brief: as §1
The test system of data set [9] is Mus musculus. The experiment in a line: Analgesic activity in mouse chronic constriction injury model of neuropathic pain assessed as protection of ipsilateral hind paw mechanoallodynia of sciatic nerve at 0.3 to 30 umol/kg administered through oral gavage at point of peak pain on day 7 relative to control measured at 1 hr. Format: functional. The method in brief:
as §1

Data set [10] has as its target 5-hydroxytryptamine receptor 2B (Homo sapiens, UniProt P41595). Kind of data set: Binding affinity to 5HT2B receptor (unknown origin). As to conditions: read-out: Ki.
The subject of data set [11] is Mus musculus. The experiment in a line: Effect on contralateral side hind paw in mouse chronic constriction injury model of neuropathic pain at 0.3 to 30 umol/kg administered through oral gavage at point of peak pain on day 7. It is filed as ADME, organism-based. The settings on record: in vivo. A digest of the protocol:
as §1

Data set [12] deals with T4, Adenosine receptor A2b (Homo sapiens) (UniProt P29275).
T4 sequence (whole entry): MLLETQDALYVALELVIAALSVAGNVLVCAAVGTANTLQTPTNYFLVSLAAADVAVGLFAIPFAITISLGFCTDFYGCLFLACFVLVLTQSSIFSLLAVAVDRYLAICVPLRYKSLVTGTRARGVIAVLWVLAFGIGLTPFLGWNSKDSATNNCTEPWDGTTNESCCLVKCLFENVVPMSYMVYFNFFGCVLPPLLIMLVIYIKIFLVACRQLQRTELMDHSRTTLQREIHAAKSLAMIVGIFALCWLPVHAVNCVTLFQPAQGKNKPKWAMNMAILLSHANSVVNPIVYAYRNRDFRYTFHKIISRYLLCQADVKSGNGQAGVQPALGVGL
Kind of data set: Displacement of [3H]MRS1754 from human adenosine A2B receptor expressed in HEK293 cell membranes at 10 uM.

The target of data set [13] is T5, Adenosine receptor A3 (Mus musculus, UniProt Q61618).
T5 sequence (Q61618 whole entry): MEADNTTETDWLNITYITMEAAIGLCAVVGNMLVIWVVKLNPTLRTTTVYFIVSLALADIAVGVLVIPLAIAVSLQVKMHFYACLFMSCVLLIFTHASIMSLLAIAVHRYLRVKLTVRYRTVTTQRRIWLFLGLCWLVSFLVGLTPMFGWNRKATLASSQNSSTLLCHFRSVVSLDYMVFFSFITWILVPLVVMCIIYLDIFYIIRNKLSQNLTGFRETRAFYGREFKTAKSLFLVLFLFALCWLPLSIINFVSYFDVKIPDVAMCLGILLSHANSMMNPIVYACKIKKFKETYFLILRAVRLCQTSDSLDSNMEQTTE
The experiment in a line: Binding affinity to mouse adenosine A3 receptor expressed in HEK293 cell membranes. The method in brief:
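Radioligand binding used membranes of HEK293 cells expressing the mouse or the canine A3 receptor.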

Data set [14] has as its system Mus musculus. Kind of data set: Analgesic activity in intraperitoneally dosed mouse chronic constriction injury model of neuropathic pain. It is filed as functional. As to conditions: ip.
Data set [15] deals with Mus musculus. The experiment in a line: Analgesic activity in intraperitoneally dosed mouse chronic constriction injury model of neuropathic pain assessed as time of peak protection. Format: functional.

Chain of 5-hydroxytryptamine receptor 2B (P41595 whole entry): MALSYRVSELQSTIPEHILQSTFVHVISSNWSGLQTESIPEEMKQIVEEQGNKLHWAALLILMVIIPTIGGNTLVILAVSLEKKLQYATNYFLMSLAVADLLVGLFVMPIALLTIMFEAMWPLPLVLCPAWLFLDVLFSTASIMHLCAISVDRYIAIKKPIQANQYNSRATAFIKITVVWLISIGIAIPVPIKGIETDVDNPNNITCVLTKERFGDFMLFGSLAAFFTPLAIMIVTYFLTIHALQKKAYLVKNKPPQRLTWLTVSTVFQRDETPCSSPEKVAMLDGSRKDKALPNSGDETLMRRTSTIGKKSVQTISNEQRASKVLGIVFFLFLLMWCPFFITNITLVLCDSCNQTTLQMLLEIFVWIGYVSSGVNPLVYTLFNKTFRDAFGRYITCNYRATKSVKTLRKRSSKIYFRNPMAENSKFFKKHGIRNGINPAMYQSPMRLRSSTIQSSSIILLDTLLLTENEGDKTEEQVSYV
Chain of Adenosine receptor A2a (Homo sapiens) (P29274 whole entry): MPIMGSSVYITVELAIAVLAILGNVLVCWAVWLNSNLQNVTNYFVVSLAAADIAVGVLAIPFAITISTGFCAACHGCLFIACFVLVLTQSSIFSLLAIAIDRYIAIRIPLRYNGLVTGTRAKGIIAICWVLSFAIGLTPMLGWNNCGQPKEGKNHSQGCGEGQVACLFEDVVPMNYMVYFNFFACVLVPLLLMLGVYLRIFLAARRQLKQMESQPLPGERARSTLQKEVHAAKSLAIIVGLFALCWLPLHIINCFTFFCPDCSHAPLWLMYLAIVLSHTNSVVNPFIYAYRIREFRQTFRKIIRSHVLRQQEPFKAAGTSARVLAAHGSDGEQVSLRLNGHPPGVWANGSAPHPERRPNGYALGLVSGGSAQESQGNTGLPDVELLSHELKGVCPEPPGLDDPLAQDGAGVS

Usually EC50 stands for the concentration giving half of the maximal effect. One may read the Ki as a dissociation constant, usually derived from enzyme kinetics or from competition with a known ligand. One may read the inhibition as the percentage by which the read-out fell short of the control. Read a low inhibition as a response near the control. By Emax is commonly meant the greatest response seen or fitted, relative to the assay's reference. With `CCNc1cc(C#Cc2ccc(Cl)s2)nc2c1ncn2[C@H]1[C@H](O)[C@H](O)[C@]2(C(=O)NC)C[C@H]12`, the EC50 at Adenosine receptor A3 [1] is 1.5 nM. Moreover, the Ki at Adenosine receptor A3 [2] is 1.7 nM; at Adenosine receptor A3 [6], 49 nM; in data set [10], 2500 nM; on Adenosine receptor A3 [13], 16 nM. Moreover, the Time with Mus musculus [3] worked out at 5 h; with Mus musculus [4], 1 h. In addition, the inhibition in [5] came to 10%; in data set [7], 0%; in data set [12], 17%. The Activity is on record as 84% in the data set with Mus musculus [8] and “Non-toxic” with Mus musculus [11]. Further, the Emax in the data set with Mus musculus [9] amounted to 93%.

For orientation: ED50 means the dose at which the effect has come halfway, by size or by number of responders. A lower ED50 goes with an effect at a small dose. As for `NCC1(CC(=O)O)CCCCC1` [GABAPENTIN], in the data set with Mus musculus [14], the ED50 is 140 µmol/kg. For the same molecule, the Time with Mus musculus [15] was 1 h.
